# Laboratory results published in ChEMBL document CHEMBL1157807, “NO-releasing esters show carbonic anhydrase inhibitory action against human isoforms I and II” (Bioorg Med Chem, 2010).
# What was measured:
# [1] = biological target: T1, Carbonic anhydrase 1 (Homo sapiens, UniProt P00915); assay: Inhibition of human carbonic anhydrase 1 esterase activity by spectrophotometry; conditions: read-out: I50
# Method in brief: (§1)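 Enzyme purified from human erythrocytes. Esterase activity is followed as 4-nitrophenylacetate conversion to 4-nitrophenylate by absorbance at 348 nm over 3 min at 25 °C, in Tris–SO4 buffer pH 7.4. A reference cuvette lacks enzyme. Each inhibitor concentration is run in triplicate, with uninhibited control activity set to 100%. IC50 is read from %activity vs [inhibitor] plots.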
# [2] = biological target: T2, Carbonic anhydrase 2 (Homo sapiens, UniProt P00918); assay: Inhibition of human carbonic anhydrase 2 esterase activity by spectrophotometry; conditions: read-out: I50; method in brief: as §1
# [3] = biological target: T2, Carbonic anhydrase 2; assay: Competitive inhibition of human carbonic anhydrase 2 esterase activity by Lineweaver-Burke plot analysis
# Method in brief: (§2)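 Erythrocyte-purified human isozyme in the 4-nitrophenylacetate esterase assay, read at 348 nm over 3 min at 25 °C in Tris–SO4 pH 7.4. Three inhibitor concentrations are each tested against five substrate concentrations (0.15–0.75 mM). Ki and inhibition mode are taken from Lineweaver–Burk plots.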
# [4] = biological target: T1, Carbonic anhydrase 1; assay: Competitive inhibition of human carbonic anhydrase 1 esterase activity by Lineweaver-Burke plot analysis; method in brief: as §2
# [5] = biological target: T2, Carbonic anhydrase 2; assay: Uncompetitive inhibition of human carbonic anhydrase 2 esterase activity by Lineweaver-Burke plot analysis; method in brief: as §2
# [6] = biological target: T1, Carbonic anhydrase 1; assay: Noncompetitive inhibition of human carbonic anhydrase 1 esterase activity by Lineweaver-Burke plot analysis; method in brief: as §2
# [7] = biological target: T2, Carbonic anhydrase 2; assay: Noncompetitive inhibition of human carbonic anhydrase 2 esterase activity by Lineweaver-Burke plot analysis; method in brief: as §2
# [8] = biological target: T1, Carbonic anhydrase 1; assay: Uncompetitive inhibition of human carbonic anhydrase 1 esterase activity by Lineweaver-Burke plot analysis; method in brief: as §2
# T1 sequence (P00915 whole entry): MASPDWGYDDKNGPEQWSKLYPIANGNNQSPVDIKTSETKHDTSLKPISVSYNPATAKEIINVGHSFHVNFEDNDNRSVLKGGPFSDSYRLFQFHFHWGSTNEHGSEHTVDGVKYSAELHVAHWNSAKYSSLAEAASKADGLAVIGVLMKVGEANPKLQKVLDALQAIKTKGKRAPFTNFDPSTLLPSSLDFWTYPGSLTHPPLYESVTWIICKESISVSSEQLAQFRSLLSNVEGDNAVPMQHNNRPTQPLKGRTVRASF
Compound,IC50 [1] [mM],IC50 [2] [µM],Ki [3] [µM],Ki [4] [mM],Ki [5] [µM],Ki [6] [mM],Ki [7] [µM],Ki [8] [mM]
O=[N+]([O-])O[C@@H]1CC2c3ccccc3C1[C@@H]2O (stereo partly drawn),10.2,98.1,196,18.7,–,–,–,–
O=[N+]([O-])O[C@H]1CC2CCC1[C@@H]2O (stereo partly drawn),9.1,73.1,133,17.2,–,–,–,–
O=[N+]([O-])O[C@@H]1CC2CCC1[C@@H]2O (stereo partly drawn),7.13,65.1,121,13.6,–,–,–,–
O=[N+]([O-])O[C@@H]1CC[C@H](Br)[C@@H]2CC[C@H]1O2,12.1,110,–,–,223,22.5,–,–
O=[N+]([O-])O[C@H]1CCCCCC[C@@H]1O,23,181,–,–,–,45.2,267,–
O=[N+]([O-])O[C@H]1CCCC[C@@H]1O,–,560,–,–,–,221,986,–
O=[N+]([O-])O[C@H]1CC=CC[C@@H]1O (racemic),–,790,–,–,–,274,1370,–
O=[N+]([O-])O[C@H]1CC/C=C\CC[C@@H]1O (racemic),21,243,–,–,–,41.8,541,–
"O=[N+]([O-])O[C@@H](CO)c1ccccc1 (single isomer, unassigned)",–,632,–,–,–,–,1140,288
